Compounds with a hit are over-represented: about 1.6% of the library has one in this group of screens.
TLR9-MyD88 block = TLR9-MyD88 interaction inhibition; CHO BLA complementation TLR9-MyD88, CCF4 FRET ratio; 0.21% of 340,000 active; inhibition, % at 4.98 µM;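 active means inhibition above the mean over all tested compounds plus 3 SD, cut at about 21% in these data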;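 further: 0% = DMSO only wells and 100% = clavulanate BLA inhibitor control wells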
Lipid droplet = modulators of hepatic lipid droplet formation; AML12 mouse hepatocytes, oleate lipid droplets, BODIPY imaging; inhibition, % at 6.5 µM; 0.4% of 240,000 active;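 active means lipid droplet intensity inhibited by at least 50%, with more than 500 cells counted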
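Material: mouse AML12 hepatocyte cell line, fixed after treatment; Timing: compound with oleate, overnight; Technique: high-content imaging of BODIPY-stained droplets and DAPI nuclei; Probe or stimulus: oleate, 100 µM final; Dosing: compound at 6.5 µM only.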
SR-BI DiI-HDL act = SR-BI HDL lipid transfer activation. CHO ldlA[mSR-BI] cells, DiI-HDL uptake fluorescence, 3 h; 100 = double the neutral-control signal. activation, % at 12.5 µM. 0.096% of 320,000 active. AID 504775;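 active means mean replicate activation of at least 60% and every replicate at or above 60%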;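 further: 0% = median plate neutral-control signal and 100% = twice that signal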
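Test system: SR-BI-overexpressing, LDLR-lacking CHO cells. Measured by: DiI fluorescence, bottom read. Medium: Ham's F12 with 0.5% BSA, HEPES 25 mM, pH 7.4. Timing: 3 h uptake period with compound, 37 °C.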
NOD2-RIPK2 inh = inhibitors of human NOD2-RIPK2 interaction; 0.38% of 360,000 active; O43353; inhibition, % at 4.98 µM; CHO BLA complementation NOD2-RIPK2, CCF4 ratio; AID 624267; in the data active means inhibition above about 21%;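 further: 0% = vehicle only and 100% = reference blocker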
TLR4-MyD88 BLA = TLR4-MyD88 interaction inhibition in cells; O00206+Q99836; HeLa CL3-4 TLR4/MyD88 BLA complementation, FRET ratio; inhibition, % at 8.4 µM; 0.18% of 200,000 active; in the data active means inhibition above about 25%;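 further: 0% = vehicle and 100% = reference inhibitor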
SR-BI HDL uptake = mouse SR-BI HDL lipid transfer inhibition | inhibition, % at 12.5 µM | Q61009 | AID 488896 | ldlA[mSR-BI] CHO cells, DiI-HDL uptake fluorescence, 3 h | 0.96% of 320,000 active;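 active means mean replicate inhibition of at least 70% and a set share of replicates each scoring 70 or more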;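 further: 0% = median of neutral control wells and 100% = median of positive control wells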
TLR4 MyD88 cnf = TLR4-MyD88 interaction inhibition confirmed; shares compounds with TLR4-MyD88 BLA; HeLa CL3-4 BLA complementation, CCF4 FRET ratio; inhibition, % at 8.4 µM; 50% of 350 active;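 active means mean inhibition across three repeat runs above about 25% carried over from the earlier screen, limit read from the data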;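 further: plate controls were DMSO only for no effect and clavulanic acid blocking BLA at full dose for full effect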
BLA inh HeLa = inhibits beta-lactamase activity, counter-screen to TLR4-MyD88 binding inhibitors. 63% of 350 active. shares compounds with TLR4-MyD88 BLA. HeLa BLA reporter, CCF4 FRET ratio. inhibition, % at 8.4 µM;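 active means mean inhibition over three repeats above about 26% taken from the earlier screen, limit read from the data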;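 further: HeLa cells stably expressing beta-lactamase reporter as counterscreen for TLR4-MyD88 inhibitors; 0% = DMSO and 100% = clavulanic acid full inhibition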
TLR9-MyD88 cf = confirmation of human TLR9-MyD88 binding inhibitors | shares compounds with TLR9-MyD88 block | CHO TLR9/MyD88 BLA complementation, CCF4 FRET ratio | inhibition, % at 4.98 µM | 51% of 680 active | AID 540250;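 active means mean inhibition across three repeats above about 21% taken from the earlier screen, limit read from the data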;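 further: blue over green emission ratio reports constitutive TLR9 MyD88 association via BLA complementation; 0% = DMSO vehicle wells and 100% = clavulanate BLA inhibitor wells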
Target sequence (Q9NR96 whole entry, looked up): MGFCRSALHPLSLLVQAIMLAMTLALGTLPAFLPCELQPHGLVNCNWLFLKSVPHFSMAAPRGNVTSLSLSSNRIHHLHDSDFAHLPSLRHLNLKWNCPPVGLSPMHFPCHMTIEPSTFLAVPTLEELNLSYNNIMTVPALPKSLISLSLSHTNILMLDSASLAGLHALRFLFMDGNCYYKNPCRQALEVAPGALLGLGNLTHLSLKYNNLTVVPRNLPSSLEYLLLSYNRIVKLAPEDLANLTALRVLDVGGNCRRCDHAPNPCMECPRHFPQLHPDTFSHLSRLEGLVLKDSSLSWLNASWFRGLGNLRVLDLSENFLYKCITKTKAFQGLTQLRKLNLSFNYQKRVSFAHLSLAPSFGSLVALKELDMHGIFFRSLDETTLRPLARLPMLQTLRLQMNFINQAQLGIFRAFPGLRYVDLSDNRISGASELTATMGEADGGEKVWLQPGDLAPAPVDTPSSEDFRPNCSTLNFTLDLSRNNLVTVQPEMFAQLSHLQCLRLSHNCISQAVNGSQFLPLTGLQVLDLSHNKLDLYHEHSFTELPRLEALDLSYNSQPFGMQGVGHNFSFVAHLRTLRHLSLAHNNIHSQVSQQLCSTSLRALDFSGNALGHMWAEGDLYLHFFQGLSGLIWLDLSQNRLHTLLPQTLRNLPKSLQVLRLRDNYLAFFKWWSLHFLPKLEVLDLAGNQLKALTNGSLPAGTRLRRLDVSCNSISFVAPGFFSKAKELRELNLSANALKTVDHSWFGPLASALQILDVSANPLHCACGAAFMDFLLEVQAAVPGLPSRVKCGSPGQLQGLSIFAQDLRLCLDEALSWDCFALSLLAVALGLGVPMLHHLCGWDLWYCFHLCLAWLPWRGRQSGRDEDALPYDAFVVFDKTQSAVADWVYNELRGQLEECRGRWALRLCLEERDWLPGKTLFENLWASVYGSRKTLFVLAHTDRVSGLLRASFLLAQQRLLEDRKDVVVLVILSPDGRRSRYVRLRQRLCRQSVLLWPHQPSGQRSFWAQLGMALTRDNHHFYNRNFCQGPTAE
BLA counter-1 = beta-lactamase reporter inhibition, counter-screen artifact; shares compounds with TLR9-MyD88 block; CHO-BLA cells, CCF4 FRET ratio, BLA reporter; inhibition, % at 4.98 µM; 7% of 680 active;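 active means mean inhibition above a 50% cutoff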;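 further: counterscreen of TLR9-MyD88 hits on CMV-driven BLA in CHO-K1 cells; 0% = DMSO alone and 100% = clavulanate blocking BLA; higher means less blue over green ratio so more BLA blockade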
TLR9 CHO cytotox = CHO cell toxicity counter-screen for TLR9-MyD88 inhibitors; 39% of 680 active; inhibition, % at 4.98 µM; shares compounds with TLR9-MyD88 block; AID 588336; TLR9-MyD88 CHO cells cytotoxicity, luminescence; in the data active means inhibition above about 11%
NOD2 RIPK2 conf = confirmation of human NOD2-RIPK2 interaction inhibitors; CHO cells, NOD2-RIPK2 BLA complementation, CCF4 FRET; shares compounds with NOD2-RIPK2 inh; 70% of 1,200 active; inhibition, % at 4.98 µM;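 active means mean inhibition across replicates above a set limit taken from the earlier primary screen, cut at about 21% in these data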;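 further: 0% = DMSO-only wells and the high end = clavulanate BLA-blocked wells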
BLA counter-2 = NOD2-RIPK2 counterscreen BLA reporter activity | shares compounds with NOD2-RIPK2 inh | CHO BLA reporter, CCF4 FRET ratio | inhibition, % at 4.98 µM | 57% of 1,200 active | AID 624371;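 active means mean inhibition above the low-control mean inhibition plus three low-control SD, cut at about 11% in these data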;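 further: 0% = DMSO only wells and 100% = clavulanate high control wells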
* marks the source's active call; other numbers are inactive results; / = no result given.

SMILES	TLR9-MyD88 block	Lipid droplet	SR-BI DiI-HDL act	NOD2-RIPK2 inh	TLR4-MyD88 BLA	SR-BI HDL uptake	TLR4 MyD88 cnf	BLA inh HeLa	TLR9-MyD88 cf	BLA counter-1	TLR9 CHO cytotox	others
Cc1ccc(NC(=O)/C(C#N)=C/c2cn(CC(=O)NCc3ccco3)c3ccccc23)cc1C	35.8*	-1.8	-36.2	-18.2	59.8*	36.2	53.9*	80.0*	7.5	14.0	27.8*
CCOC(=O)C1=C(CSc2nc(-c3ccccc3)ccc2C#N)OC(N)=C(C#N)C1c1cccnc1 (stereo unspecified)	14.4	1.7	8.0	21.2*	26.6*	-8.0	6.5	15.4	/	/	/	NOD2 RIPK2 conf=26.2*;BLA counter-2=36.9*
COc1ccc(-c2cc3c(=O)n(CC(=O)NCc4ccc(C)cc4)ncn3n2)cc1	-5.2	-26.8	5.3	-7.4	/	-5.3	/	/	/	/	/
Nc1ccc2c(c1)Cc1cc([N+](=O)[O-])ccc1-2	46.3*	13.0	-25.9	48.7*	45.9*	25.9	38.2*	66.6*	30.8*	34.0	10.7*	NOD2 RIPK2 conf=57.8*;BLA counter-2=54.2*
C/C(=N\NC(N)=O)c1ccc(-n2ccnc2)cc1	-2.6	2.0	25.7	1.1	-1.6	-25.7	/	/	/	/	/
CNC(=O)CSc1nnc(C(C)C)n1C	5.9	10.4	32.5	0.6	8.8	-32.5	/	/	/	/	/
N#Cc1sc2nc(-c3cccs3)cc(-c3ccc(Cl)cc3)c2c1N	30.1*	/	-68.0	24.1*	43.6*	68.0	46.6*	74.7*	46.2*	44.9	2.7	NOD2 RIPK2 conf=63.8*;BLA counter-2=65.8*
NC(=O)NC(Cc1ccccc1)C(=O)NCCCSc1ccccc1 (stereo unspecified)	0.4	-5.7	/	-15.2	/	/	/	/	/	/	/
COc1ccc(OCC(=O)Nc2cc(-c3nn(C)c(=O)c4ccccc34)ccc2N2CCOCC2)cc1	-5.6	3.6	-57.3	5.7	/	57.3	/	/	/	/	/
Nc1ccc2c3c(cccc13)C(=O)N(c1ccccc1)C2=O	28.2*	21.5	5.9	31.2*	25.2*	-5.9	18.0	38.8*	12.8	15.6	3.6	NOD2 RIPK2 conf=35.7*;BLA counter-2=42.3*
CN(c1ccccc1)S(=O)(=O)c1ccc(NC(=O)c2ccccc2)cc1	9.7	-8.2	-1.1	2.0	-22.0	1.1	/	/	/	/	/
COc1cc(/C=N/N2CCN(c3ccccc3OC)CC2)ccc1OC(C)=O	-13.1	-12.8	-9.0	-4.9	/	9.0	/	/	/	/	/
CCC(C)NC(=O)Nc1ccc(C)cc1C (stereo unspecified)	9.1	-15.6	9.6	4.4	5.3	-9.6	/	/	/	/	/
Oc1nc(Nc2cccc(Cl)c2)sc1/C=C1\C=Nc2ccccc21	-7.6	4.1	-25.4	2.7	3.9	25.4	/	/	/	/	/
C/C(=N\NC(=O)c1cccc(N/N=C(\C)c2ccco2)c1)c1ccco1	7.4	9.8	-20.5	-4.2	0.8	20.5	/	/	/	/	/
Nc1ccc2c(c1)C/C(=C/c1ccco1)C2=O	23.6*	12.2	29.0	13.3	32.4*	-29.0	26.2*	54.5*	23.2*	29.6	6.7
CCCCNC(=O)CN1C(=O)c2cccc(N)c2C1=O	37.5*	22.9	3.2	44.9*	38.0*	-3.2	26.7*	48.4*	17.2	20.5	-1.8	NOD2 RIPK2 conf=45.1*;BLA counter-2=48.2*
O=C(NC(Cc1ccccc1)C(=O)Oc1ccc2c(C(F)(F)F)cc(=O)oc2c1)OCc1ccccc1 (stereo unspecified)	58.6*	8.2	-64.4	70.8*	39.3*	64.4	32.3*	67.2*	33.9*	44.1	2.1
S=c1sc2c(Cl)ncnc2n1-c1ccccc1	28.8*	-2.6	-10.3	53.5*	52.0*	10.3	47.4*	26.1*	26.3*	14.8	24.9*
Cc1ccc(NC(=O)CN(C)C(=O)Cn2ncc(Cl)c(Cl)c2=O)cc1	15.7	-26.1	3.2	25.3*	31.9*	-3.2	16.3	3.9	/	/	/	NOD2 RIPK2 conf=23.0*;BLA counter-2=4.9
O=C(O)c1ccccc1-c1ccc(/C=C/c2cc(C(F)(F)F)[nH]c(=O)n2)o1	38.9*	15.0	18.5	20.2	26.4*	-18.5	19.0	32.9*	24.6*	31.5	1.3
CCn1c2ccccc2c2cc(NC(C)=O)ccc21	4.0	2.7	-4.5	-11.2	-0.7	4.5	/	/	/	/	/
COc1cc(/C=C2/C(=O)CNC2=O)ccc1O	0.7	15.4	-0.8	-2.8	3.3	0.8	/	/	/	/	/
CCOC(=O)CS(=O)(=O)c1nc(-c2ccccc2)cc(C(F)(F)F)n1	30.1*	/	-98.0	85.1*	25.2*	98.0*	17.5	-18.0	30.0*	7.1	99.9*	NOD2 RIPK2 conf=84.8*;BLA counter-2=26.5*
CCc1c(C)nc2ncnn2c1N1CCC(C(=O)Nc2cccc(C(C)=O)c2)CC1	-0.9	/	-42.3	-0.9	6.6	42.2	/	/	/	/	/
CN1CC2([N+](=O)[O-])CC=C(OCCO)C([N+](=O)[O-])(C1)C2 (stereo unspecified)	8.9	2.8	20.0	-11.9	4.1	-20.0	/	/	/	/	/
Cn1c(=O)c(NC2CCCCC2)c2c3c(cccc31)C(=O)c1ccccc1-2	22.2*	-5.0	-49.7	-0.4	48.2*	49.7	22.1	48.7*	19.6	23.5	7.2
O=c1oc2ccccc2cc1-c1nc2c(s1)CCc1ccccc1-2	48.7*	-20.4	-16.1	40.1*	31.4*	16.1	47.0*	81.1*	50.5*	57.5*	-1.6	NOD2 RIPK2 conf=68.6*;BLA counter-2=78.6*
CCN(CC)c1ccc2cc(NC(=O)CCC(=O)O)c(=O)oc2c1	68.3*	-1.6	9.1	78.8*	58.0*	-9.1	60.8*	82.6*	49.6*	56.7*	0.8
O=C(COC(=O)c1cc(S(=O)(=O)N2CCCCC2)ccc1N1CCOCC1)c1ccccc1Cl	7.2	/	/	-10.7	/	/	/	/	/	/	/
